Experimental findings from ChEMBL document CHEMBL4382264, “Melanogenesis-Inhibitory and Cytotoxic Activities of Triterpene Glycoside Constituents from the Bark of Albizia procera” (J Nat Prod, 2018) are described below.

Each structure is given as a SMILES string.

Data set [1] has as its system B16-F10. In words: Inhibition of alpha-MSH-stimulated melanogenesis in mouse B16F10 cells assessed as melanin content at 10 uM measured after 48 hrs relative to control. Type of data set: functional. Further details: scale not given: the % may be the effect or the level left. The gist of the method:
(§1)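 B16F10 cells treated with test sample plus 0.10 μM α-MSH for 48 h. Melanin solubilized in 2 N NaOH–10% DMSO and read at 405 nm. Expressed as % of DMSO-treated cells (DMSO 2 μL·mL−1). Mean ± SD, n = 3.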

Data set [2] deals with B16-F10. In words: Inhibition of alpha-MSH-stimulated melanogenesis in mouse B16F10 cells assessed as melanin content at 100 uM measured after 48 hrs relative to control. It counts as functional. Further details: scale not given: the % may be the effect or the level left. The gist of the method:
as §1

Data set [3] in a line: Cytotoxicity against non-stimulated mouse B16F10 cells assessed as cell viability at 10 uM relative to control. Type of data set: cell-based, B16-F10. The conditions noted are these: read-out: Activity. The gist of the method: (§2)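 B16 melanoma cells tested for viability at 10 or 100 μM. Absorbance read at 570 nm (test) minus 630 nm (reference). Expressed as % of DMSO control (DMSO 2 μL·mL−1). Mean ± SD, n = 3.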

A short description of data set [4]: Cytotoxicity against non-stimulated mouse B16F10 cells assessed as cell viability at 100 uM relative to control. Type of data set: cell-based, B16-F10. The conditions noted are these: read-out: Activity. The gist of the method: as §2
In data set [5] the test system is B16-F10. The data set is described as follows: Selectivity index, ratio of compound effect for cytotoxicity against non-stimulated mouse B16F10 cells assessed as cell viability at 10 uM to compound effect for inhibition of alpha-MSH-stimulated melanogenesis in mouse B16F10 cells assessed as melanin content at 10 uM.
Data set [6] has as its system B16-F10. The data set is described as follows: Selectivity index, ratio of compound effect for cytotoxicity against non-stimulated mouse B16F10 cells assessed as cell viability at 100 uM to compound effect for inhibition of alpha-MSH-stimulated melanogenesis in mouse B16F10 cells assessed as melanin content at 100 uM.
The next data set concerns HL-60. In words: Cytotoxicity against human HL60 cells assessed as reduction in cell viability after 48 hrs by MTT assay. It counts as functional, cell-based. The conditions noted are these: HL-60, 48 h. The gist of the method:
(§3)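 Cells exposed to compounds from 1 × 10−4 to 1 × 10−6 M for 48 h. Viability read by MTT. IC50 derived from five concentrations, each run in triplicate.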
On the technique in general: Formazan colour is commonly taken as a measure of viable cells.

The test system of another data set is AZ-521 cell line. The data set is described as follows: Cytotoxicity against human AZ-521 cells assessed as reduction in cell viability after 48 hrs by MTT assay. The conditions noted are these: AZ-521, 48 h. It counts as functional, cell-based. The gist of the method: as §3
The next data set has as its system SK-BR-3. The data set is described as follows: Cytotoxicity against human SKBR3 cells assessed as reduction in cell viability after 48 hrs by MTT assay. It counts as functional, cell-based. The conditions noted are these: SK-BR-3, 48 h. The procedure, abridged:
as §3

A further data set concerns A549. The data set is described as follows: Cytotoxicity against human A549 cells assessed as reduction in cell viability after 48 hrs by MTT assay. Type of data set: functional, cell-based. The conditions noted are these: A549, 48 h. The gist of the method: as §3
The next data set concerns WI-38. The data set is described as follows: Cytotoxicity against human WI38 cells assessed as reduction in cell viability after 48 hrs by MTT assay. Type of data set: cell-based. The conditions noted are these: WI-38, 48 h. The gist of the method: as §3
A short description of data set [7]: Selectivity index, ratio of IC50 for human […] cells to IC50 for human A549 cells. The procedure, abridged:
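Selectivity index equals the IC50 against WI38 normal cells divided by the IC50 against A549 cells.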

`OC[C@H]1O[C@@H](Oc2ccc(O)cc2)[C@H](O)[C@@H](O)[C@@H]1O` [ARBUTIN]: the Activity in the data set on B16-F10 [1] is listed as 92.7%; with B16-F10 [2] it was 81.5%. In addition, the viability at 10 µM in [3] was 102%. The viability at 100 µM in data set [4] came to 101%. The Ratio is reported as 0.91 in the data set with B16-F10 [5] and 0.81 in the data set with B16-F10 [6].
The IC50 is the point on the concentration scale where inhibition reaches its midpoint. Regarding `C=C[C@@](C)(O)CC/C=C(\C)C(=O)O[C@H]1[C@H](O)[C@@H](O)[C@H](O[C@](C)(C=C)CCCC(C)C(=O)O[C@H]2C[C@]3(C(=O)O[C@@H]4O[C@H](CO)[C@@H](O)[C@H](O)[C@H]4O[C@@H]4O[C@@H](C)[C@H](O[C@@H]5O[C@@H](CO)[C@H](O)[C@H]5O)[C@@H](O[C@@H]5O[C@H](CO)[C@@H](O)[C@H](O)[C@H]5O)[C@H]4O)[C@H](O)C[C@]4(C)C(=CC[C@@H]5[C@@]6(C)CC[C@H](O[C@@H]7O[C@H](CO[C@@H]8OC[C@H](O)[C@H](O)[C@H]8O[C@@H]8OC[C@@H](O)[C@H](O)[C@H]8O)[C@@H](O)[C@H](O)[C@H]7O)C(C)(C)[C@@H]6CC[C@]54C)[C@@H]3CC2(C)C)O[C@@H]1C` (some centres undefined), the Activity in the data set with B16-F10 [1] came out at 86.2%; in the data set with B16-F10 [2], 80%. Moreover, the viability at 10 µM in data set [3] is 107%. The viability at 100 µM in data set [4] stood at 104%. Moreover, the values for the Ratio in the data set with B16-F10 [5] and in the data set on B16-F10 [6] were 0.81 and 0.77, respectively. Besides, the IC50 with HL-60 worked out at 900 nM; with AZ-521 cell line, 1200 nM; with SK-BR-3, 800 nM; in the data set with A549 it was 1000 nM; with WI-38, 8300 nM. The “Ratio IC50” value in data set [7] was 8.2.
For `C=C[C@@](C)(O)CC/C=C(\C)C(=O)O[C@H]1[C@H](O)[C@@H](O)[C@H](O[C@](C)(C=C)CCCC(C)C(=O)O[C@H]2C[C@]3(C(=O)O[C@@H]4O[C@H](CO)[C@@H](O)[C@H](O)[C@H]4O[C@@H]4O[C@@H](C)[C@H](O[C@@H]5O[C@@H](CO)[C@H](O)[C@H]5O)[C@@H](O[C@@H]5O[C@H](CO)[C@@H](O)[C@H](O)[C@H]5O)[C@H]4O)CC[C@]4(C)C(=CC[C@@H]5[C@@]6(C)CC[C@H](O[C@@H]7O[C@H](CO[C@@H]8O[C@H](C)[C@H](O)[C@H](O)[C@H]8O[C@@H]8OC[C@@H](O)[C@H](O)[C@H]8O)[C@@H](O)[C@H](O)[C@H]7O[C@@H]7O[C@H](CO)[C@@H](O)[C@H](O)[C@H]7O)C(C)(C)[C@@H]6CC[C@]54C)[C@@H]3CC2(C)C)O[C@@H]1C` (some centres undefined), the Activity with B16-F10 [1] was 86.5%; with B16-F10 [2] it was 79.6%. The viability at 10 µM in [3] is 110%. The viability at 100 µM in data set [4] was found to be 104%. In addition, the values for the Ratio in the data set on B16-F10 [5] and with B16-F10 [6] were 0.79 and 0.77, respectively. Moreover, the IC50 was determined as 600 nM in the data set on HL-60; 600 nM with AZ-521 cell line; 2600 nM in the data set on SK-BR-3; 1800 nM in the data set on A549; 4800 nM in the data set on WI-38. Besides, the “Ratio IC50” value in [7] came out at 2.7.
For the molecule `C=C[C@@](C)(O)CC/C=C(\C)C(=O)O[C@H]1[C@H](O)[C@@H](O)[C@H](O[C@](C)(C=C)CCCC(C)C(=O)O[C@H]2C[C@]3(C(=O)O[C@@H]4O[C@H](CO)[C@@H](O)[C@H](O)[C@H]4O[C@@H]4O[C@@H](C)[C@H](O[C@@H]5O[C@@H](CO)[C@H](O)[C@H]5O)[C@@H](O[C@@H]5O[C@H](CO)[C@@H](O)[C@H](O)[C@H]5O)[C@H]4O)CC[C@]4(C)C(=CC[C@@H]5[C@@]6(C)CC[C@H](O[C@@H]7O[C@H](CO[C@@H]8O[C@H](C)[C@H](O)[C@H](O)[C@H]8O[C@@H]8OC[C@@H](O)[C@H](O)[C@H]8O)[C@@H](O)[C@H](O)[C@H]7O)C(C)(C)[C@@H]6CC[C@]54C)[C@@H]3CC2(C)C)O[C@@H]1C` (some centres undefined), the Activity turned out to be 74.3% in the data set with B16-F10 [1] and 42.5% in the data set on B16-F10 [2]. Besides, the viability at 10 µM in data set [3] was 107%. In data set [4], the viability at 100 µM worked out at 102%. The Ratio came out at 0.69 in the data set on B16-F10 [5] and 0.42 in the data set on B16-F10 [6]. Besides, the IC50 was determined as 900 nM with HL-60; 1700 nM with AZ-521 cell line; 400 nM in the data set on SK-BR-3; 1300 nM with A549; 2500 nM in the data set with WI-38. For the same molecule, the “Ratio IC50” value in [7] amounted to 1.8.
Consider `C=C[C@@](C)(O)CC/C=C(\C)C(=O)O[C@H]1[C@H](O)[C@@H](O)[C@H](O[C@](C)(C=C)CCCC(C)C(=O)O[C@H]2C[C@]3(C(=O)O[C@@H]4O[C@H](CO)[C@@H](O)[C@H](O)[C@H]4O[C@@H]4O[C@@H](C)[C@H](O[C@@H]5O[C@@H](CO)[C@H](O)[C@H]5O)[C@@H](O[C@@H]5O[C@H](CO)[C@@H](O)[C@H](O)[C@H]5O)[C@H]4O)CC[C@]4(C)C(=CC[C@@H]5[C@@]6(C)CC[C@H](O[C@@H]7O[C@H](CO[C@@H]8OC[C@H](O)[C@H](O)[C@H]8O[C@@H]8OC[C@@H](O)[C@H](O)[C@H]8O)[C@@H](O)[C@H](O)[C@H]7O[C@@H]7O[C@H](CO)[C@@H](O)[C@H](O)[C@H]7O)C(C)(C)[C@@H]6CC[C@]54C)[C@@H]3CC2(C)C)O[C@@H]1C` (some centres undefined), for which the values for the Activity in the data set with B16-F10 [1] and in the data set with B16-F10 [2] were 89.2% and 75.2%, respectively. In addition, the viability at 10 µM in data set [3] was found to be 110%. Besides, in [4], the viability at 100 µM stood at 102%. The Ratio is on record as 0.81 with B16-F10 [5] and 0.74 in the data set on B16-F10 [6]. Also, the IC50 in the data set on HL-60 was found to be 500 nM; in the data set with AZ-521 cell line it was 400 nM; in the data set on SK-BR-3, 1100 nM; in the data set on A549, 660 nM; in the data set on WI-38, 2200 nM. In addition, the “Ratio IC50” value in data set [7] worked out at 3.4.
